The subject of assay [1] is Human immunodeficiency virus 1. Briefly: Antiviral activity against enfuvirtide-resistant Human immunodeficiency virus 1 NL4-3 by MAGI assay using human HeLa Cd4/LTR-beta-galactosidase cells. As to conditions: Human immunodeficiency virus 1, NL4-3, HeLa. In kind it is functional, organism-based.
Assay [2] concerns Human immunodeficiency virus 1. Briefly: Antiviral activity against enfuvirtide-resistant Human immunodeficiency virus 1 NL4-3 harboring gp41 D36G mutation by MAGI assay using human HeLa Cd4/LTR-beta-galactosidase cells. In kind it is functional, organism-based.
The subject of assay [3] is Human immunodeficiency virus 1. Put plainly: Antiviral activity against enfuvirtide-resistant Human immunodeficiency virus 1 NL4-3 harboring gp41 D36G/V38A mutation by MAGI assay using human HeLa Cd4/LTR-beta-galactosidase cells. The class given is functional, organism-based.
In assay [4] the test system is Human immunodeficiency virus 1. Put plainly: Antiviral activity against enfuvirtide-resistant Human immunodeficiency virus 1 NL4-3 harboring gp41 D36G/N43D mutation by MAGI assay using human HeLa Cd4/LTR-beta-galactosidase cells. The class given is functional, organism-based.
For assay [5], the system named is Human immunodeficiency virus 1. Put plainly: Antiviral activity against enfuvirtide-resistant Human immunodeficiency virus 1 NL4-3 harboring gp41 D36G/N43D/S138A mutation by MAGI assay using human HeLa Cd4/LTR-beta-galactosidase cells. The class given is functional, organism-based.
In assay [6] the test system is Human immunodeficiency virus 1. Put plainly: Antiviral activity against enfuvirtide-resistant Human immunodeficiency virus 1 NL4-3 harboring gp41 D36G/N126K mutation by MAGI assay using human HeLa Cd4/LTR-beta-galactosidase cells. The class given is functional, organism-based.
The test system of assay [7] is Human immunodeficiency virus 1. Put plainly: Antiviral activity against enfuvirtide-resistant Human immunodeficiency virus 1 NL4-3 harboring gp41 D36G/I37K/N126K/L204I mutation and 5-amino-acid deletion in the V4 region of gp120 protein by MAGI assay using human HeLa Cd4/LTR-beta-galactosidase cells by MAGI assay. In kind it is functional, organism-based.
For assay [8], the system named is Human immunodeficiency virus 1. Briefly: Antiviral activity against enfuvirtide-resistant Human immunodeficiency virus 1 NL4-3 by MAGI assay using human HeLa Cd4/LTR-beta-galactosidase cells relative to HIV1 NL4-3 gp41 D36G mutant. The class given is functional.
For assay [9], the system named is Human immunodeficiency virus 1. Briefly: Antiviral activity against enfuvirtide-resistant Human immunodeficiency virus 1 NL4-3 harboring gp41 D36G/V38A mutation by MAGI assay using human HeLa Cd4/LTR-beta-galactosidase cells relative to HIV1 NL4-3 gp41 D36G mutant. In kind it is functional.
Assay [10] concerns Human immunodeficiency virus 1. Briefly: Antiviral activity against enfuvirtide-resistant Human immunodeficiency virus 1 NL4-3 harboring gp41 D36G/N43D mutation by MAGI assay using human HeLa Cd4/LTR-beta-galactosidase cells relative to HIV1 NL4-3 gp41 D36G mutant. In kind it is functional.
The subject of assay [11] is Human immunodeficiency virus 1. Put plainly: Antiviral activity against enfuvirtide-resistant Human immunodeficiency virus 1 NL4-3 harboring gp41 D36G/N43D/S138A mutation by MAGI assay using human HeLa Cd4/LTR-beta-galactosidase cells relative to HIV1 NL4-3 gp41 D36G mutant. The class given is functional.
The test system of assay [12] is Human immunodeficiency virus 1. Put plainly: Antiviral activity against enfuvirtide-resistant Human immunodeficiency virus 1 NL4-3 harboring gp41 D36G/N126K mutation by MAGI assay using human HeLa Cd4/LTR-beta-galactosidase cells relative to HIV1 NL4-3 gp41 D36G mutant. In kind it is functional.
Assay [13] concerns Human immunodeficiency virus 1. Briefly: Antiviral activity against enfuvirtide-resistant Human immunodeficiency virus 1 NL4-3 harboring gp41 D36G/I37K/N126K/L204I mutation and 5-amino-acid deletion in the V4 region of gp120 protein by MAGI assay using human HeLa Cd4/LTR-beta-galactosidase cells relative to HIV1 NL4-3 gp41 D36G mutant by MAGI assay. In kind it is functional.

Assay [14] relates to Human immunodeficiency virus 1. Put plainly: Antiviral activity against enfuvirtide-resistant Human immunodeficiency virus 1 NL4-3 by MAGI assay using human HeLa Cd4/LTR-beta-galactosidase cells in presence of 5 to 50% fetal calf serum. In kind it is functional, organism-based. The method in brief: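 MAGI assay against HIV-1 NL4-3 run with FCS at 5, 10, 20 or 50% in the medium. HeLa CD4/LTR-β-galactosidase cells were inoculated at 60 MAGI U/well, cultured 48 h with drug, and X-gal-stained blue cells counted. Each EC50 was determined three times independently, with Student's t test.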

In assay [15] the test system is Human immunodeficiency virus 1. Put plainly: Antiviral activity against enfuvirtide-resistant Human immunodeficiency virus 1 NL4-3 by MAGI assay using human HeLa Cd4/LTR-beta-galactosidase cells in presence fresh human serum after 2 hrs. The class given is functional, organism-based.
Assay [16] relates to Human immunodeficiency virus 1. Put plainly: Antiviral activity against Human immunodeficiency virus 1 NL4-3 assessed as decrease in EC50 by MAGI assay relative to ddC. In kind it is functional, organism-based. The procedure, abridged: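 HeLa CD4/LTR-β-galactosidase (MAGI) cells were seeded at 10^4/well and infected next day with HIV-1 NL4-3 (60 MAGI U/well). They were cultured 48 h with serial drug dilutions in medium containing 5, 10, 20 or 50% FCS, with ddC as the reverse transcriptase inhibitor reference. X-gal-stained blue cells were counted. EC50 is the concentration giving 50% inhibition, determined three times independently.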

The source made the active and inactive calls. The rule behind the calls is not given here. Non-standard residues stand in square brackets, D forms with d. Nle = CCCC[C@H](N)C(=O)O

A word on the EC50: it is the concentration that produces a half-maximal response. Higher therefore signals a need for much substance. On to H-WEEWDKKIEEYTKKIEELIKKSEEQQKKN-OH, for which the EC50 in assay [1] was 2.4 nM; in [2], 1.9 nM; in assay [3] it was 3 nM; in assay [4] it was 4.1 nM; in [5], 3.4 nM; in assay [6], 2.7 nM. Also, in [7], a half-maximal response (EC50) required 50 nM. For the same compound, the “Ratio EC50” value in [8] came to 1.3; in [9], 1.6; in assay [10], 2.2; in assay [11], 1.8; in [12], 1.4; in assay [13], 26. Moreover, the inhibition result in assay [14] and in [15] was “Active” each time.

enfuvirtide: the EC50 in assay [1] was found to be 15 nM; in assay [2] it was 2.4 nM; in assay [3] it was 23 nM; in [4], 49 nM; in assay [5] it was 84 nM; in [6] it was 3.4 nM. In [7], this compound returned a concentration giving a half-maximal response (EC50) of 390 nM. Besides, the inhibition result in assay [16] and in [14] was “inactive” throughout. The “Ratio EC50” value in assay [8] is 6.3; in assay [9] it was 9.6; in assay [10], 20; in [11] it was 35; in [12] it was 1.4; in assay [13], 163. For the same compound, the inhibition entry in assay [15] is “Active”.

For H-WEEWDKKIEEYTKKIEELIKKS-OH, the EC50 is 217 nM in [1]; 686 nM in [2]; 289 nM in assay [3]; 114 nM in assay [4]; greater than 1000 nM in assay [5]; greater than 1000 nM in [6]. Also, the response in assay [7] was half-maximal at 252 nM (EC50). Moreover, the “Ratio EC50” value in assay [8] is 0.3; in assay [9] it was 0.4; in assay [10] it was 0.2; in assay [11], greater than 1.5; in [12], greater than 1.5; in assay [13] it was 0.4.

For `CC[C@H](C)[C@H](NC(=O)[C@H](CC(C)C)NC(=O)[C@H](CO)NC(=O)[C@H](Cc1cnc[nH]1)NC(=O)[C@@H](NC(=O)[C@H](CC(C)C)NC(=O)[C@H](CO)NC(=O)[C@@H](NC(=O)[C@H](Cc1ccc(O)cc1)NC(=O)[C@H](CC(N)=O)NC(=O)[C@H](CC(N)=O)NC(=O)[C@@H](NC(=O)[C@H](CCC(=O)O)NC(=O)[C@H](CCCNC(=N)N)NC(=O)[C@H](CC(=O)O)NC(=O)[C@H](Cc1c[nH]c2ccccc12)NC(=O)[C@H](CCC(=O)O)NC(=O)[C@@H](CCS)NC(=O)[C@@H](N)Cc1c[nH]c2ccccc12)[C@@H](C)CC)[C@@H](C)O)[C@@H](C)CC)C(=O)N[C@@H](CCC(=O)O)C(=O)N[C@@H](CCC(=O)O)C(=O)N[C@@H](CO)C(=O)N[C@@H](CCC(N)=O)C(=O)N[C@@H](CC(N)=O)C(=O)N[C@@H](CCC(N)=O)C(=O)N[C@@H](CCC(N)=O)C(=O)N[C@@H](CCC(=O)O)C(=O)N[C@@H](CCCCN)C(=O)N[C@@H](CC(N)=O)C(=O)N[C@@H](CCC(N)=O)C(=O)N[C@@H](CCC(=O)O)C(=O)N[C@@H](CC(C)C)C(=O)N[C@@H](CC(C)C)C(=O)O`, the EC50 in [1] was 245 nM; in assay [2], 52 nM; in assay [3], 504 nM; in assay [4] it was greater than 1000 nM; in assay [5], greater than 1000 nM; in assay [6] it was 192 nM. The same compound displayed an EC50 in assay [7] greater than 1000 nM. For the same compound, the “Ratio EC50” value in assay [8] was 4.7; in assay [9], 9.7; in assay [10], greater than 19; in assay [11], greater than 19; in assay [12] it was 3.7; in assay [13], greater than 19.

Consider “H-W[Nle]EWDRKIEEYTKKIEELIKKSQEQQEKNEKELKREREREG-OH”, for which the EC50 in assay [1] came out at 1.6 nM; in assay [2] it was 2.4 nM; in assay [3], 2.2 nM; in assay [4] it was 1.6 nM; in assay [5], 1.5 nM; in assay [6], 12 nM. Moreover, in [7], the EC50 was 3 nM. For the same compound, the “Ratio EC50” value is on record as 0.7 in assay [8]; 0.9 in assay [9]; 0.7 in assay [10]; 0.6 in assay [11]; 5 in assay [12]; 1.3 in assay [13]. Further, the inhibition entry in assay [14] was “Active”.

The values above are taken from ChEMBL document CHEMBL1649128, “SC29EK, a peptide fusion inhibitor with enhanced alpha-helicity, inhibits replication of human immunodeficiency virus type 1 mutants resistant to enfuvirtide” (Antimicrob Agents Chemother, 2009).
